Experimental data reported in ChEMBL document CHEMBL3045132, “Synthesis and antiviral activity of novel chiral cyanoacrylate derivatives” (2005).

Key:
Format in all cases: functional
Amaranthus retroflexus [1] = test: Herbicidal activity against Amaranthus retroflexus assessed as inhibition effect at 1500 g/ha sprayed to the stem and leaves after seed germination
Method in brief: (§1)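 Post-emergence: compounds sprayed onto stems and leaves after seed germination; equal amount of water sprayed as control. Aerial tissue fresh weight measured 10 days after treatment; activity expressed as percent inhibition of aerial fresh weight.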

[2] = test system: Brassica rapa subsp. oleifera; test: Herbicidal activity against Brassica rapa subsp. oleifera assessed as inhibition effect at 1500 g/ha sprayed soil immediately after seed planting
Method in brief: (§2)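 Pre-emergence: compounds sprayed onto soil immediately after seed planting; equal amount of water sprayed as control. Aerial tissue fresh weight measured 10 days after treatment; activity expressed as percent inhibition of aerial fresh weight.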

Echinochloa crus-galli [3] = test: Herbicidal activity against Echinochloa crus-galli (barnyard grass) assessed as inhibition effect at 1500 g/ha sprayed soil immediately after seed planting; method in brief: as §2
Echinochloa crus-galli [4] = test: Herbicidal activity against Echinochloa crus-galli (barnyard grass) assessed as inhibition effect at 1500 g/ha sprayed to the stem and leaves after seed germination; method in brief: as §1
Tobacco mosaic virus [5] = test: Antiviral activity against Tobacco mosaic virus (TMV) inoculated in whole leaves of Nicotiana tabacum L. assessed as curative effect measured as local lesion number at 500 mg/l after 3 to 4 days
Method in brief: (§3)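 Same-age N. tabacum L. leaves dipped-inoculated over the whole leaf with TMV at 6 × 10^-3 mg/mL, then washed with water and dried. Compound solution smeared on left half, solvent on right half as control. Local lesions counted 3-4 days after inoculation; three repetitions. Inhibition (%) calculated from control versus treated average lesion numbers.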

Tobacco mosaic virus [6] = test: Antiviral activity against Tobacco mosaic virus (TMV) inoculated in left side of Nicotiana tabacum L. leaves assessed as inhibition of local lesion number at 500 mg/l measured after 3 to 4 days
Method in brief: (§4)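 Half-leaf test on Nicotiana tabacum L.: TMV mixed with an equal volume of compound solution for 30 min, then inoculated on the left half-leaf; right half received virus plus solvent as control. Local lesions counted 3-4 days after inoculation; three repetitions. Inhibition (%) = (control lesions − treated lesions)/control lesions.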

A-431 = test: Antiproliferative activity against Homo sapiens (human) A431 cells at 5 uM measured after 72 hr by MTT assay; conditions: A-431, 72 h
Method in brief: (§5)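 Cells plated at 3 × 10³/well in F-12 (PC3) or RPMI 1640 (A431) with 10% fetal bovine serum; compounds dissolved in DMSO, diluted in medium, exposed 72 h; vehicle control 0.1% DMSO. MTT cleavage to formazan read at 550 nm. Inhibition rate (%) = (A1 − A2)/A1 × 100, A1 untreated and A2 treated mean optical density; values as mean ± s.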

[7] = test system: Brassica rapa subsp. oleifera; test: Herbicidal activity against Brassica rapa subsp. oleifera assessed as inhibition effect at 1500 g/ha sprayed to the stem and leaves after seed germination; method in brief: as §1
Amaranthus retroflexus [8] = test: Herbicidal activity against Amaranthus retroflexus assessed as inhibition effect at 1500 g/ha sprayed soil immediately after seed planting; method in brief: as §2
PC-3 = test: Antiproliferative activity against Homo sapiens (human) PC3 cells at 5 uM measured after 72 hr by MTT assay; conditions: PC-3, 72 h; method in brief: as §5
Tobacco mosaic virus [9] = test: Antiviral activity against Tobacco mosaic virus (TMV) inoculated in left side of Nicotiana tabacum L. leaves assessed as inhibition of local lesion number at 50 mg/l measured after 3 to 4 days; method in brief: as §4
Tobacco mosaic virus [10] = test: Antiviral activity against Tobacco mosaic virus (TMV) inoculated in whole leaves of Nicotiana tabacum L. assessed as curative effect measured as local lesion number at 50 mg/l after 3 to 4 days; method in brief: as §3

Row | Compound | inhibition at 1500 g/ha (Amaranthus retroflexus [1]) [%] | inhibition at 1500 g/ha [2] [%] | inhibition at 1500 g/ha (Echinochloa crus-galli [3]) [%] | inhibition at 1500 g/ha (Echinochloa crus-galli [4]) [%] | inhibition at 500 µg/mL (Tobacco mosaic virus [5]) [%] | inhibition at 500 µg/mL (Tobacco mosaic virus [6]) [%] | inhibition at 5 µM (A-431) [%] | inhibition at 1500 g/ha [7] [%] | inhibition at 1500 g/ha (Amaranthus retroflexus [8]) [%] | inhibition at 5 µM (PC-3) [%] | inhibition at 50 µg/mL (Tobacco mosaic virus [9]) [%] | inhibition at 50 µg/mL (Tobacco mosaic virus [10]) [%]
1 | CCOC(=O)/C(C#N)=C(/Nc1ccc(C(F)(F)F)cc1)N[C@H](C)c1ccccc1 | 0 | 16.1 | 11.4 | 2.86 | 39.1 | 28.9 | 43.1 | 0 | 0 | 59.4 | – | –
2 | CCOC(=O)/C(C#N)=C(/Nc1ccc(C(F)(F)F)cc1)N[C@@H](C)c1ccccc1 | 0 | 21.4 | 10 | 5.71 | 15.2 | 6.1 | 39.9 | 30.5 | 10.5 | 49.1 | – | –
3 | CCOC(=O)/C(C#N)=C(/Nc1ccc(Br)cc1)N[C@H](C)c1ccccc1 | 0 | 5.38 | 4.29 | 0 | 12.3 | 53.4 | 16.1 | 10.9 | 0 | 1.5 | – | –
4 | CCOC(=O)/C(C#N)=C(/Nc1ccc(Br)cc1)N[C@@H](C)c1ccccc1 | 0 | 1.29 | 10 | 34.3 | 3.4 | 0 | 19.3 | 35.3 | 0 | 24.7 | – | –
5 | CCOC(=O)/C(C#N)=C(/Nc1ccc([N+](=O)[O-])cc1)N[C@H](C)c1ccccc1 | 0 | 21.4 | 18.6 | 0 | 43.1 | 89.1 | 23.6 | 17.2 | 0 | 2.9 | – | –
6 | CCOC(=O)/C(C#N)=C(/Nc1ccc([N+](=O)[O-])cc1)N[C@@H](C)c1ccccc1 | 0 | 25 | 14.3 | 13.3 | 13.1 | 5.3 | 18.1 | 32.1 | 0 | 0.7 | – | –
7 | CCOC(=O)/C(C#N)=C(/NNC(=O)c1cc(OC)c(OC)c(OC)c1)N[C@H](C)c1ccccc1 | 0 | 0 | 5.71 | 7.62 | 26.7 | 46.4 | 25.1 | 3.13 | 26.3 | 32.1 | – | –
8 | CCOC(=O)/C(C#N)=C(/NNC(=O)c1cc(OC)c(OC)c(OC)c1)N[C@@H](C)c1ccccc1 | 0 | 0 | 7.14 | 0 | 12.1 | 7.5 | 29.4 | 18.8 | 10.5 | 3.2 | – | –
9 | COc1ccc2c3c(c4cc(OC)c(OC)cc4c2c1)C[C@H]1CCCN1C3 [(-)-ANTOFINE] | – | – | – | – | – | – | – | – | – | – | 14 | 29.2
10 | O=c1[nH]cc(F)c(=O)[nH]1 [FLUOROURACIL] | – | – | – | – | – | – | 30.7 | – | – | 41.1 | – | –
11 | CNCC(=O)N[C@@H](CO)C(=O)N[C@H]1[C@H](O)[C@@H](O)[C@H](n2ccc(N)nc2=O)O[C@@H]1C(N)=O [NINGNANMYCIN] | – | – | – | – | 28.9 | 88.9 | – | – | – | – | – | –
